Values after ≈ are worked out from the molar mass of the structure shown.
What was measured:
[1] = fT>MIC required for stasis inhibition of community acquired methicillin-resistant Staphylococcus aureus 144 infection in neutropenic BALB/cAnNCr mouse; assay type: functional
Summary of the method: (§1)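 Same neutropenic murine pneumonia model, with 24-h lung log10 CFU change (5 mice per group; 1–25 mg/kg s.c., 1–5 times daily). […] ED50, ED80 and stasis exposures were taken from a sigmoid Emax fit for each isolate.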

[2] = fT>MIC required for stasis inhibition of hospital acquired methicillin-resistant Staphylococcus aureus 152 infection in neutropenic BALB/cAnNCr mouse; assay type: functional; summary of the method: as §1
[3] = fT>MIC required for stasis inhibition of hospital acquired methicillin-resistant Staphylococcus aureus 149 infection in neutropenic BALB/cAnNCr mouse; assay type: functional; summary of the method: as §1
[4] = fT>MIC required for stasis inhibition of hospital acquired methicillin-resistant Staphylococcus aureus 56 infection in neutropenic BALB/cAnNCr mouse; assay type: functional; summary of the method: as §1
[5] = fT>MIC required for 50% inhibition of community acquired Staphylococcus aureus 147 infection in neutropenic BALB/cAnNCr mouse; assay type: functional
[6] = fT>MIC required for 50% inhibition of hospital acquired Staphylococcus aureus 149 infection in neutropenic BALB/cAnNCr mouse; assay type: functional
[7] = fT>MIC required for 80% inhibition of hospital acquired methicillin-resistant Staphylococcus aureus 152 infection in neutropenic BALB/cAnNCr mouse; assay type: functional; summary of the method: as §1
[8] = fT>MIC required for 80% inhibition of methicillin-susceptible Staphylococcus aureus […] infection in neutropenic BALB/cAnNCr mouse; assay type: functional
[9] = fT>MIC required for 80% inhibition of methicillin-susceptible Staphylococcus aureus 25923 infection in neutropenic BALB/cAnNCr mouse; assay type: functional
Staphylococcus aureus [10] = experiment: Antimicrobial activity against Staphylococcus aureus infected in BALB/cAnNCr mouse assessed as decrease in bacterial density in lungs relative to control at 1 to 25 mg/kg, sc administered as 1 to 5 times/day after 24 hrs […]; assay type: functional; conditions: dose mg/kg 1-5; route subcutaneous
Summary of the method: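 Neutropenic mice given oral S. aureus inoculum (10^7 CFU/ml in 3% mucin). s.c. dosing of 1–25 mg/kg, once to five times daily, began 6 h post-infection and ran 24 h, five mice per group, with sham-treated controls. Lung homogenates were plated on blood and Columbia agar at 35°C up to 48 h. Log10 CFU/ml at 24 h was compared with untreated controls.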

[11] = fAUC/MIC in neutropenic BALB/cAnNCr mouse plasma infected with Staphylococcus aureus at 1 to 25 mg/kg, sc administered 1 to 5 times/day after 24 hrs by HPLC; assay type: functional; conditions: route subcutaneous
Summary of the method: (§2)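 Exposure indices used free plasma drug, correcting with 19% mouse protein binding supplied by the sponsor. The regimens were s.c. 1–25 mg/kg given 1–5 times daily for 24 h to neutropenic mice with S. aureus pneumonia. MICs were determined in triplicate by CLSI broth microdilution. PK came from the single-dose HPLC study.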

[12] = fT>MIC in neutropenic BALB/cAnNCr mouse plasma infected with Staphylococcus aureus at 1 to 25 mg/kg, sc administered 1 to 5 times/day after 24 hrs HPLC; assay type: functional; conditions: route subcutaneous; summary of the method: as §2
[13] = Elimination clearance in neutropenic BALB/cAnNCr mouse infected with Staphylococcus aureus at 25 mg/kg, sc administered as single dose after 6 hrs of infection; assay type: ADME, organism-based; parameters: dose 25 mg/kg, route subcutaneous; conditions: in vivo
Summary of the method: (§3)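 Neutropenic female mice (cyclophosphamide i.p. 250 mg/kg day −4, 100 mg/kg day −1) with HA-MRSA 56 pneumonia (oral inoculum, 10^7 CFU/ml in 3% mucin). Single s.c. dose in sterile water. Plasma by intracardiac puncture at 0.25–4 h, six mice per time point, stabilized with citric acid. Assayed by validated HPLC (LOQ 0.01 µg/ml). Parameters from one-compartment analysis.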

[14] = Elimination clearance in neutropenic BALB/cAnNCr mouse infected with Staphylococcus aureus at 10 mg/kg, sc administered as single dose after 6 hrs of infection; assay type: ADME, organism-based; parameters: dose 10 mg/kg, route subcutaneous; conditions: in vivo; summary of the method: as §3
[15] = Elimination clearance in neutropenic BALB/cAnNCr mouse infected with Staphylococcus aureus at 2.5 mg/kg, sc administered as single dose after 6 hrs of infection; assay type: ADME, organism-based; parameters: dose 2.5 mg/kg, route subcutaneous; conditions: in vivo
Summary of the method: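 Female BALB/cAnNCr mice (7-9 weeks, 15-22 g) made neutropenic with cyclophosphamide, 250 mg/kg i.p. on day -4 and 100 mg/kg i.p. on day -1. Infected by oral aspiration of HA-MRSA 56 (10^7 CFU/ml in 3% mucin/saline). Single s.c. dose in sterile water given 6 h post-challenge. Plasma (EDTA, citric acid-stabilized) taken at 0.25-4 h, six mice per time point. Assayed by validated HPLC (LOQ 0.01 µg/ml); one-compartment analysis.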

[16] = Elimination clearance in neutropenic BALB/cAnNCr mouse infected with Staphylococcus aureus at 1 mg/kg, sc administered as single dose after 6 hrs of infection; assay type: ADME, organism-based; parameters: dose 1 mg/kg, route subcutaneous; conditions: in vivo; summary of the method: as §3
[17] = Elimination half life in neutropenic BALB/cAnNCr mouse infected with Staphylococcus aureus at 1 mg/kg, sc administered as single dose after 6 hrs of infection; assay type: ADME, organism-based; parameters: dose 1 mg/kg, route subcutaneous; conditions: in vivo; summary of the method: as §3
Mus musculus = experiment: Volume of distribution in neutropenic BALB/cAnNCr mouse infected with Staphylococcus aureus at 25 mg/kg, sc administered as single dose after 6 hrs of infection; assay type: ADME, organism-based; parameters: dose 25 mg/kg, route subcutaneous; conditions: in vivo; summary of the method: as §3
[18] = AUC (0 to infinity) in neutropenic BALB/cAnNCr mouse infected with Staphylococcus aureus at 1 mg/kg, sc administered as single dose after 6 hrs of infection; assay type: ADME, organism-based; parameters: time infinity, dose 1 mg/kg, route subcutaneous; conditions: plasma; summary of the method: as §3
[19] = Tmax in neutropenic BALB/cAnNCr mouse infected with Staphylococcus aureus at 10 mg/kg, sc administered as single dose after 6 hrs of infection; assay type: ADME, organism-based; parameters: dose 10 mg/kg, route subcutaneous; conditions: in vivo; summary of the method: as §3
[20] = Cmax in neutropenic BALB/cAnNCr mouse infected with Staphylococcus aureus at 10 mg/kg, sc administered as single dose after 6 hrs of infection; assay type: ADME, organism-based; parameters: dose 10 mg/kg, route subcutaneous; conditions: in vivo; summary of the method: as §3
Staphylococcus aureus [21] = experiment: Antimicrobial activity against hospital acquired methicillin-resistant Staphylococcus aureus 152 by broth microdilution method; assay type: functional
Summary of the method: (§4)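 Broth microdilution run in triplicate following CLSI guidelines. Isolates were stored at –80°C in double-strength skim milk and subcultured twice on Trypticase soy agar with 5% sheep blood before testing.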

Staphylococcus aureus [22] = experiment: Antimicrobial activity against hospital acquired methicillin-resistant Staphylococcus aureus 149 by broth microdilution method; assay type: functional; summary of the method: as §4
Staphylococcus aureus [23] = experiment: Antimicrobial activity against community acquired methicillin-resistant Staphylococcus aureus 147 by broth microdilution method; assay type: functional; summary of the method: as §4
Staphylococcus aureus [24] = experiment: Antimicrobial activity against methicillin-susceptible Staphylococcus aureus ATCC 29213 by broth microdilution method; assay type: functional; summary of the method: as §4
[25] = fT>MIC required for 50% inhibition of Staphylococcus aureus infection in neutropenic BALB/cAnNCr mouse; assay type: functional
[26] = fT>MIC required for stasis inhibition of Staphylococcus aureus infection in neutropenic BALB/cAnNCr mouse; assay type: functional
[27] = fAUC/MIC required for 50% inhibition of Staphylococcus aureus infection in neutropenic BALB/cAnNCr mouse; assay type: functional

Nc1nc(/C(=N/O)C(=O)N[C@@H]2C(=O)N3C(C(=O)O)=C(/C=C4\CCN([C@@H]5CCNC5)C4=O)CS[C@H]23)ns1 [CEFTOBIPROLE]
fT>MIC [1]: 13.6% | fT>MIC [2]: 13.4% | fT>MIC [3]: 6.6% | fT>MIC [4]: 13.1% | fT>MIC [5]: 17.1% | fT>MIC [6]: 8.6% | fT>MIC [7]: 15.9% | fT>MIC [8]: 19.5% | fT>MIC [9]: 10.2% | log10cfu (Staphylococcus aureus [10]): 2.5 | fAUC/MIC [11]: 2 | fT>MIC [12]: 3% | CL/F [13]: 11.8 mL/min/kg | CL/F [14]: 10.5 mL/min/kg | CL/F [15]: 16.2 mL/min/kg | CL/F [16]: 9 mL/min/kg | half-life [17]: 15 min | Vd (Mus musculus): 0.41 L/kg | AUC(0-inf) [18]: 1840 ng·h/mL | Tmax [19]: 9 min | Cmax [20]: 19800 ng/mL | MIC (Staphylococcus aureus [21]): 0.5 µg/mL (≈ 0.935 µM) | MIC (Staphylococcus aureus [22]): 1 µg/mL (≈ 1.87 µM) | MIC (Staphylococcus aureus [23]): 1 µg/mL (≈ 1.87 µM) | MIC (Staphylococcus aureus [24]): 0.25 µg/mL (≈ 0.468 µM) | fT>MIC [25]: 12% | fT>MIC [26]: 11% | fAUC/MIC [27]: 3
